The values below come from ChEMBL document CHEMBL3864151, “Discovery of imidazopyridazines as potent Pim-1/2 kinase inhibitors” (Bioorg Med Chem Lett, 2016).

Structures are written as SMILES.

The nature of data set [1]: Intrinsic clearance in human liver microsomes at 1 uM after 30 mins by LC-MS HRMS analysis. It is filed as ADME. Particulars: read-out: CLH. In general terms: Microsomes from liver hold many membrane-bound enzymes, among them those of drug oxidation.
A short description of data set [2]: Intrinsic clearance in rat liver microsomes at 1 uM after 30 mins by LC-MS HRMS analysis. It is filed as ADME. The conditions noted are these: read-out: CLH.
Data set [3] addresses Serine/threonine-protein kinase PIM (Homo sapiens, UniProt P11309+Q9P1W9+Q86V86). As to the kind of experiment: Inhibition of Pim1/2 in human KMS-12 cells assessed as decrease in BAD phosphorylation at Ser112 by Western blot method. It is filed as cell-based. For orientation: Immunoblotting shows a protein as a band on a membrane.
Data set [4] concerns the target Serine/threonine-protein kinase pim-1 (Homo sapiens, UniProt P11309). The data set is described as follows: Inhibition of recombinant Pim1 (unknown origin) by electrochemiluminescence assay.
In data set [5] the target is Serine/threonine-protein kinase pim-2 (Homo sapiens, UniProt Q9P1W9). As to the kind of experiment: Inhibition of recombinant Pim2 (unknown origin) by electrochemiluminescence assay.
Serine/threonine-protein kinase pim-2, sequence (Q9P1W9 whole entry): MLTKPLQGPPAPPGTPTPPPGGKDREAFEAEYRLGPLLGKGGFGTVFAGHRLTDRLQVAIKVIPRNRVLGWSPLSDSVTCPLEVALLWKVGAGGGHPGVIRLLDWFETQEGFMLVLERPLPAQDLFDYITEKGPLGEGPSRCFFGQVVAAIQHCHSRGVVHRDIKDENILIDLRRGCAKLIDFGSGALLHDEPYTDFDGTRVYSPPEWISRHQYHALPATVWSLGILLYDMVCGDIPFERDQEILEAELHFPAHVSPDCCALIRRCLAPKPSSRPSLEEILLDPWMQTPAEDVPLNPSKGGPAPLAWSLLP
Data set [6] can be described thus: Clearance in Sprague-Dawley rat at 2 mg/kg, iv relative to liver blood flow. The data set is classed as ADME, organism-based. Particulars: in vivo. An outline of the steps:
(§1)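 Male Sprague Dawley rats, 3 animals per dosing route, mean values. iv dose 2 mg/kg as a solution in DMSO; po dose 5 mg/kg in 1% Tween 80, 2% HPMC, 97% water/methanesulfonic acid pH 2.2.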

Data set [7] is described as follows: Clearance in Sprague-Dawley rat at 2 mg/kg, iv. The conditions noted are these: in vivo; for clearance: Sprague-Dawley. The data set is classed as ADME, organism-based. An outline of the steps:
as §1

Data set [8] in a line: AUC (0 to infinity) in Sprague-Dawley rat at 5 mg/kg, po. The data set is classed as ADME, organism-based. Details: dose 5 mg/kg, route oral, time infinity. The conditions noted are these: in vivo; for AUC(0-inf): Sprague-Dawley. An outline of the steps:
as §1

The nature of data set [9]: Oral bioavailability in Sprague-Dawley rat at 5 mg/kg. The data set is classed as ADME, organism-based. The conditions noted are these: in vivo; for bioavailability: Sprague-Dawley. An outline of the steps: as §1
Data set [10] can be described thus: Mean residence time in Sprague-Dawley rat at 2 mg/kg, iv. It is filed as ADME, organism-based. The conditions noted are these: in vivo. An outline of the steps:
as §1

Data set [11] can be described thus: Volume of distribution at steady state in Sprague-Dawley rat at 2 mg/kg, iv. The data set is classed as ADME, organism-based. Particulars: in vivo, read-out: Vdss. An outline of the steps:
as §1

Data set [12] addresses Voltage-gated inwardly rectifying potassium channel KCNH2 (Homo sapiens, UniProt Q12809). As to the kind of experiment: Inhibition of radiolabeled dofetilide binding to human ERG expressed in HEK293 cells.

Serine/threonine-protein kinase pim-1, sequence (P11309 whole entry): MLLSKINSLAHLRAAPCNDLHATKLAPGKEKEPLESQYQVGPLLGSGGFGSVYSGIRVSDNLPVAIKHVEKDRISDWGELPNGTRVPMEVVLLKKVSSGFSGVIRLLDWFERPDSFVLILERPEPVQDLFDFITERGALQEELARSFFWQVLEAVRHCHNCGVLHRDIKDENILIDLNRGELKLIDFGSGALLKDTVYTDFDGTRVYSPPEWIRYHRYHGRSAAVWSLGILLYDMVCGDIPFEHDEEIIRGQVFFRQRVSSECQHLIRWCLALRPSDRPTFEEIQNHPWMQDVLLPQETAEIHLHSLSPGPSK
Voltage-gated inwardly rectifying potassium channel KCNH2, sequence (Q12809 whole entry): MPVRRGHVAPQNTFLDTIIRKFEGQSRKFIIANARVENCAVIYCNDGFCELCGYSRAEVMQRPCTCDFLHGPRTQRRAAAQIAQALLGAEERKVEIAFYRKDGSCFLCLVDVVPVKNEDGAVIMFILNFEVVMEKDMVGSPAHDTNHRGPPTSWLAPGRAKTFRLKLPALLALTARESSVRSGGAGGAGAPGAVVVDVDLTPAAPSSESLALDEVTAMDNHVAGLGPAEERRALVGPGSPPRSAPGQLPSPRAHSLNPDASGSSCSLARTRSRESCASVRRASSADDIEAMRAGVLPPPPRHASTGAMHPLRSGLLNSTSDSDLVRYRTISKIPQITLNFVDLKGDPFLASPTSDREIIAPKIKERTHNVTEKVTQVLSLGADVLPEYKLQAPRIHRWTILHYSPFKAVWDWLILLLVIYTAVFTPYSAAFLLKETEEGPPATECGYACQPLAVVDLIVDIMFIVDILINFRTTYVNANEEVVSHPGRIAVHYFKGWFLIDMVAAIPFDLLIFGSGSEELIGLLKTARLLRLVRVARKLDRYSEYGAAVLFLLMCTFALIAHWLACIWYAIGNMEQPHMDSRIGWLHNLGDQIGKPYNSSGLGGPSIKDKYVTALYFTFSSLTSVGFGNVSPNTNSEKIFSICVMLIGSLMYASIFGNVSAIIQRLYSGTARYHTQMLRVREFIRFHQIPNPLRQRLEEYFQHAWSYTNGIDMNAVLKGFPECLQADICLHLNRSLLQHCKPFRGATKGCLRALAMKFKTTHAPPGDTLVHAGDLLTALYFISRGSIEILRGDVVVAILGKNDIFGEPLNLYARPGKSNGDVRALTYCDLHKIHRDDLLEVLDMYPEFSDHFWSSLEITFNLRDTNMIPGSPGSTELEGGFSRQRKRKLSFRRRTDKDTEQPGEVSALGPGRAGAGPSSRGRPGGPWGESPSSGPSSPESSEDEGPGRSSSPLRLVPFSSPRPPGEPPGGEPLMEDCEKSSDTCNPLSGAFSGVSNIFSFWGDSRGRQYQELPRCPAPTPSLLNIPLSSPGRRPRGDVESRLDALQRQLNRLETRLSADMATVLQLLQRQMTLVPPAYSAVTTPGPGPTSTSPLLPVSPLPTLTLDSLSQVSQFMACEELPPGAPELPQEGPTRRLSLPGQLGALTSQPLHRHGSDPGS

Turning to `N[C@@H]1CCCN(c2ccncc2Nc2ncc3ccc(-c4c(F)cccc4F)nn23)C1`, the results for the microsomal CLint at 1 µM in [1] and in [2] were 90 µL/min/mg and 280 µL/min/mg, respectively.

In the case of `C[C@@H]1CC[C@H](N)CN1c1ccncc1Nc1ncc2ccc(-c3cccc(F)n3)nn12`, the microsomal CLint at 1 µM in [1] worked out at 71 µL/min/mg; in data set [2], 194 µL/min/mg.

In the case of `N[C@H]1CCCN(c2ncncc2Nc2ncc3ccc(-c4c(F)cccc4F)nn23)C1`, the microsomal CLint at 1 µM in data set [1] came to 28 µL/min/mg; in data set [2] it was 110 µL/min/mg. Besides, the IC50 in data set [3] is given as over 15800 nM.

As to `C[C@H]1CC[C@H](N)CN1c1ccncc1Nc1ncc2ccc(-c3c(F)cccc3F)nn12`, the microsomal CLint at 1 µM is 80 µL/min/mg in [1] and 477 µL/min/mg in data set [2].

Turning to `N[C@@H]1CN(c2ccncc2Nc2ncc3ccc(-c4c(F)cccc4F)nn23)CC[C@H]1F`, the microsomal CLint at 1 µM in data set [1] is 443 µL/min/mg; in [2], over 399 µL/min/mg.

`N[C@H]1CCCN(c2ccncc2Nc2ncc3ccc(-c4ccccc4F)nn23)C1`: the microsomal CLint at 1 µM in data set [1] was 48 µL/min/mg; in data set [2] it was 120 µL/min/mg. In addition, the half-maximal inhibitory concentration (IC50) in data set [3] was 1536 nM; in data set [4], 0.23 nM; in data set [5], 1.6 nM.

Regarding `C[C@]1(N)CCCN(c2ccncc2Nc2ncc3ccc(-c4c(F)cccc4F)nn23)C1` (racemic), the microsomal CLint at 1 µM in [1] came to 91 µL/min/mg; in data set [2], 311 µL/min/mg.

`CN[C@H]1CCCN(c2ccncc2Nc2ncc3ccc(-c4c(F)cccc4F)nn23)C1`: the microsomal CLint at 1 µM in [1] is 66 µL/min/mg; in data set [2], 185 µL/min/mg.

For the molecule `C[C@H]1[C@@H](N)CCCN1c1ccncc1Nc1ncc2ccc(-c3c(F)cccc3F)nn12`, the microsomal CLint at 1 µM in data set [2] was found to be 312 µL/min/mg.

In the case of `N[C@H]1CCCN(c2ccccc2Nc2ncc3ccc(-c4c(F)cccc4F)nn23)C1`, the microsomal CLint at 1 µM in data set [1] worked out at 82 µL/min/mg; in data set [2], 63 µL/min/mg. Further, in data set [3], the half-inhibitory concentration (IC50) stood at 3440 nM.

Turning to `C[C@@H]1[C@@H](N)CCCN1c1ccncc1Nc1ncc2ccc(-c3c(F)cccc3F)nn12`, the microsomal CLint at 1 µM in data set [1] came out at 79 µL/min/mg; in data set [2] it was 344 µL/min/mg.

Take `O[C@H]1CCCN(c2ccncc2Nc2ncc3ccc(-c4c(F)cccc4F)nn23)C1`: the microsomal CLint at 1 µM in [1] is 472 µL/min/mg; in data set [2], over 399 µL/min/mg. The IC50 in data set [3] turned out to be 4807 nM; in data set [4], 2.9 nM.

For the molecule `N[C@H]1CCCN(c2ccncc2Nc2ncc3ccc(-c4c(F)cccc4F)nn23)C1`, the figures for the microsomal CLint at 1 µM in data set [1] and in [2] were 66 µL/min/mg and 130 µL/min/mg, respectively. The CL in [6] amounted to 40%; in data set [7], 1.4 L/h/kg. This molecule yielded an area under the curve (AUC) in [8] of 3.7 µM·h. For the same molecule, in data set [9], the F stood at 16%. Besides, the IC50 in data set [3] was 403 nM; in data set [4] it was 0.07 to 0.1 nM. Also, in [10], the MRT was determined as 5.6 h. Moreover, the Vd in data set [11] came to 7.9 L/kg.

As to `N[C@H]1C[C@@H](F)CN(c2ccncc2Nc2ncc3ccc(-c4c(F)cccc4F)nn23)C1`, the microsomal CLint at 1 µM in [1] was determined as 51 µL/min/mg; in data set [2] it was 143 µL/min/mg. Moreover, the IC50 is 983 nM in [3] and 0.78 nM in data set [4].

Consider `N[C@H]1CCCN(c2ccncc2Nc2ncc3ccc(-c4ccccc4Cl)nn23)C1`, for which the microsomal CLint at 1 µM was 90 µL/min/mg in data set [1] and 122 µL/min/mg in data set [2]. The IC50 in data set [3] was determined as 2668 nM; in data set [5], 3.4 nM.

In the case of `N[C@H]1CCCN(c2ccncc2Nc2ncc3ccc(-c4ccc(F)cc4F)nn23)C1`, the values for the microsomal CLint at 1 µM in [1] and in [2] were 31 µL/min/mg and 132 µL/min/mg, respectively. Moreover, the IC50 turned out to be 1761 nM in data set [3], 0.38 nM in [4] and 3.1 nM in data set [5].

`N[C@H]1CCCN(c2ccncc2Nc2ncc3ccc(Cl)nn23)C1`: the microsomal CLint at 1 µM in data set [1] was determined as 18 µL/min/mg; in data set [2] it was 27 µL/min/mg.

Turning to `N[C@H]1CCCN(c2ccncc2Nc2ncc3ccc(-c4ncccc4F)nn23)C1`, the microsomal CLint at 1 µM in [1] came to 36 µL/min/mg; in data set [2] it was 40 µL/min/mg. The CL in data set [6] is 21%. In data set [7], the clearance is 11.7 mL/min/kg. In data set [8], the AUC(0-inf) stood at 7.3 µM·h. Besides, the bioavailability in data set [9] came to 28%. This molecule also gave a mean residence time (MRT) in [10] of 4.1 h. Moreover, the Vd in data set [11] came out at 3.3 L/kg.

As for `C[C@@H]1CCN(c2ccncc2Nc2ncc3ccc(-c4c(F)cccc4F)nn23)C[C@H]1N`, the results for the microsomal CLint at 1 µM in data set [1] and in data set [2] were 71 µL/min/mg and 219 µL/min/mg, respectively. The IC50 in data set [3] stood at 212 nM; in data set [4] it was 0.035 nM; in data set [5], 0.18 nM.

Turning to `C[C@@H]1C[C@H](N)CN(c2ccncc2Nc2ncc3ccc(-c4ncccc4F)nn23)C1`, the figures for the microsomal CLint at 1 µM in [1] and in data set [2] were 33 µL/min/mg and 91 µL/min/mg, respectively. Besides, in data set [7], the clearance was 26.7 mL/min/kg. Further, the AUC(0-inf) in [8] amounted to 3.2 µM·h. Moreover, in data set [9], the bioavailability worked out at 60%. The same molecule yielded an MRT in data set [10] of 4.3 h. For the same molecule, the Vd in data set [11] is 6.7 L/kg.

In data set [12], `C[C@@H]1CC[C@H](N)CN1c1ccncc1Nc1ncc2ccc(-c3c(F)cccc3F)nn12` registered an IC50 of 19.7 µM. Moreover, the microsomal CLint at 1 µM in [1] is 203 µL/min/mg; in data set [2] it was over 399 µL/min/mg. In data set [7], the clearance was 91.7 mL/min/kg. Also, the AUC(0-inf) in data set [8] came out at 3.3 µM·h. The bioavailability in [9] is 141%. In addition, the MRT in data set [10] was found to be 4 h. The Vd in [11] was 21.7 L/kg.

Take `N[C@H]1CCN(c2ccncc2Nc2ncc3ccc(-c4c(F)cccc4F)nn23)C1`: the microsomal CLint at 1 µM in data set [1] is 15 µL/min/mg; in data set [2], under 14 µL/min/mg.

As for `N[C@H]1CCCN(c2sncc2Nc2ncc3ccc(-c4c(F)cccc4F)nn23)C1`, the values for the microsomal CLint at 1 µM in [1] and in [2] were 28 µL/min/mg and 167 µL/min/mg, respectively. Moreover, the half-maximal inhibitory concentration (IC50) in data set [4] was determined as 56 nM; in data set [5], 148 nM.

In the case of `N[C@H]1CCCN(c2ccncc2Nc2ncc3ccc(-c4ccc(Cl)cc4Cl)nn23)C1`, the microsomal CLint at 1 µM in data set [1] turned out to be 100 µL/min/mg; in [2], 260 µL/min/mg. Further, the results for the half-inhibitory concentration (IC50) in [3] and in data set [4] were 5007 nM and 1.8 nM, respectively.

For `Fc1cccc(F)c1-c1ccc2cnc(Nc3cnccc3N3CCCCC3)n2n1`, the microsomal CLint at 1 µM in [1] is 399 µL/min/mg; in data set [2], over 399 µL/min/mg.

In the case of `N[C@H]1CCCN(c2ccncc2Nc2ncc3ccc(-c4ccccn4)nn23)C1`, the microsomal CLint at 1 µM in data set [1] and in data set [2] was under 10 µL/min/mg each time. In addition, the concentration for half-maximal inhibition (IC50) in [3] was 1760 nM.

With `C[C@H]1C[C@H](N)CN(c2ccncc2Nc2ncc3ccc(-c4c(F)cccc4F)nn23)C1`, the microsomal CLint at 1 µM was 111 µL/min/mg in [1] and 347 µL/min/mg in data set [2].

Take `C[C@H]1CCN(c2ccncc2Nc2ncc3ccc(-c4c(F)cccc4F)nn23)C[C@H]1N`: the microsomal CLint at 1 µM in data set [1] is 130 µL/min/mg; in data set [2] it was over 399 µL/min/mg. In addition, the half-maximal inhibitory concentration (IC50) in data set [3] worked out at 2982 nM; in data set [4], 0.26 nM.

For `N[C@H]1CCC[C@@H](c2ccncc2Nc2ncc3ccc(-c4c(F)cccc4F)nn23)C1` (racemic), the microsomal CLint at 1 µM in data set [1] was under 10 µL/min/mg; in [2] it was 106 µL/min/mg. Moreover, the concentration for half-maximal inhibition (IC50) was found to be 5120 nM in data set [3] and 3.7 nM in [4].

With `N[C@H]1CCCN(c2ccncc2Nc2ncc3ccc(-c4cccnc4F)nn23)C1`, the microsomal CLint at 1 µM is 34 µL/min/mg in [1] and 39 µL/min/mg in data set [2]. The IC50 was 6599 nM in [3] and 0.23 nM in data set [4].

Regarding `N[C@H]1CCCN(c2cnccc2Nc2ncc3ccc(-c4c(F)cccc4F)nn23)C1`, the values for the microsomal CLint at 1 µM in data set [1] and in data set [2] were 67 µL/min/mg and 61 µL/min/mg, respectively.

Consider `N[C@H]1CCCN(c2ccnc(NC(=O)c3c[nH]c4ccc(-c5ccccc5F)nc34)c2)C1`, for which the IC50 in [4] came to 65 nM; in data set [5], 314 nM.

As for `N[C@H]1CCCN(c2ccncc2Nc2ncc3ccc(-c4nccs4)nn23)C1`, the microsomal CLint at 1 µM in [1] stood at 27 µL/min/mg; in data set [2] it was 54 µL/min/mg. In addition, the IC50 in [3] was found to be 602 nM; in data set [5], 2.9 nM.

For orientation: IC50 means the concentration that inhibits the measured activity by half. In general, AUC refers to concentration integrated over time. Higher therefore signals high exposure. The term MRT denotes a mean duration of stay, worked out from the concentration-time curve. What is called clearance is the volume of plasma or blood freed of the substance per unit of time. The term AUC(0-inf) denotes total exposure, with the tail of the curve extrapolated. The low end stands for less exposure, the high end for more exposure.
